This is an account of results in ChEMBL document CHEMBL1157869, “Discovering some novel tetrahydroquinoline derivatives bearing the biologically active sulfonamide moiety as a new class of antitumor agents” (Eur J Med Chem, 2010).

The IC50 is the concentration needed to halve the response being measured.

≈ marks a conversion by molar mass, not a printed value. Some results are limits rather than exact numbers.

A short description of experiment [1]: Antitumor activity against mouse EAC cells assessed as non viable cells at 100 ug/mL after 2 hrs by trypan blue exclusion test. Type of experiment: functional, Ehrlich. The method in brief:
(§1)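 Cells came from the ascitic fluid of preinoculated female Swiss albino mice and were suspended in medium with glutamine, fetal calf serum and antibiotics. Compound from DMSO dilutions was added as 0.1 mL, equal to the stated µg level, to medium plus 0.1 mL cell suspension (2 × 10^6). After 2 h at 37 °C, the percentage of non-viable cells was counted by trypan blue exclusion.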

A short description of experiment [2]: Antitumor activity against mouse EAC cells assessed as non viable cells at 50 ug/mL after 2 hrs by trypan blue exclusion test. Type of experiment: functional, Ehrlich. A digest of the protocol:
as §1

Experiment [3] in a line: Antitumor activity against mouse EAC cells assessed as non viable cells at 25 ug/mL after 2 hrs by trypan blue exclusion test. Type of experiment: functional, Ehrlich. A digest of the protocol: as §1
Experiment [4] in a line: Antitumor activity against mouse EAC cells assessed as non viable cells at 10 ug/mL after 2 hrs by trypan blue exclusion test. The experiment is classed as functional, Ehrlich. A digest of the protocol:
as §1

A short description of experiment [5]: Antitumor activity against mouse EAC cells assessed as non viable cells after 2 hrs by trypan blue exclusion test. Type of experiment: functional, cell-based. Conditions: Ehrlich. The method in brief: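 EAC cells were aspirated from the ascitic fluid of preinoculated female Swiss albino mice and suspended in medium containing glutamine, fetal calf serum, streptomycin and penicillin. Tubes received compound from DMSO dilutions (0.1 mL, corresponding to 100, 50, 25 or 10 µg) plus 0.1 mL cells and were held at 37 °C for 2 h. Non-viable cells were counted by trypan blue exclusion, and IC50 was read from the survival-versus-concentration curve.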

In the case of `N#CC1=C(N)N(c2ccc(S(N)(=O)=O)cc2)C2=C(C(=O)CCC2)C1c1ccccc1` (stereo not given), the Activity in experiment [1] came out at 40%; in experiment [2] it was 40%; in experiment [3], 30%; in experiment [4], 10%. Moreover, the IC50 in experiment [5] is more than 100 µg/mL.
In the case of `N#CC1=C(N)N(c2ccc(S(N)(=O)=O)cc2)C2=C(C(=O)CCC2)C1c1ccco1` (stereo not given), the Activity was 10% in experiment [1], 5% in experiment [2], 0% in experiment [3] and 0% in experiment [4]. In experiment [5], the IC50 was more than 100 µg/mL.
For the molecule `N#CC1=C(N)N(c2ccc(S(N)(=O)=O)cc2)C2=C(C(=O)CCC2)C1c1ccc(O)cc1` (stereo not given), the Activity was found to be 100% in experiment [1], 100% in experiment [2], 95% in experiment [3] and 90% in experiment [4]. Also, the IC50 in experiment [5] worked out at 3 µg/mL (≈ 6.87 µM).
Take `N#CC1=C(N)N(c2ccc(S(N)(=O)=O)cc2)C2=C(C(=O)CCC2)C1c1cccc([N+](=O)[O-])c1` (stereo not given): the Activity in experiment [1] was 71%; in experiment [2] it was 73%; in experiment [3], 50%; in experiment [4], 42%. Also, the IC50 in experiment [5] is 25 µg/mL (≈ 53.7 µM).
On the same counts, the results for `N#CC1=C(N)N(c2ccc(S(N)(=O)=O)cc2)C2=C(C(=O)CCC2)C1c1ccc([N+](=O)[O-])cc1` (stereo not given) are 100%, 95%, 80%, 85% and 2.5 µg/mL (≈ 5.37 µM).
For the molecule `COc1cccc2c1C(=O)c1c(O)c3c(c(O)c1C2=O)C[C@@](O)(C(=O)CO)C[C@@H]3O[C@H]1C[C@H](N)[C@H](O)[C@H](C)O1` [DOXORUBICIN], the Activity in experiment [1] is on record as 100%; in experiment [2] it was 60%; in experiment [3], 39%; in experiment [4] it was 20%. The IC50 in experiment [5] amounted to 37.5 µg/mL (≈ 69 µM).
On the same counts, the results for `N#CC1=C(N)N(c2ccc(S(N)(=O)=O)cc2)C2=C(C(=O)CCC2)C1/C=C/c1ccccc1` (stereo not given) are 45%, 40%, 10%, 2% and more than 100 µg/mL.
On the same counts, the results for `COc1cc(C2C(C#N)=C(N)N(c3ccc(S(N)(=O)=O)cc3)C3=C2C(=O)CCC3)ccc1O` (stereo not given) are 100%, 90%, 50%, 0% and 25 µg/mL (≈ 53.6 µM).
On the same counts, the results for `COc1ccc2ccccc2c1C1C(C#N)=C(N)N(c2ccc(S(N)(=O)=O)cc2)C2=C1C(=O)CCC2` (stereo not given) are 80%, 70%, 62%, 40% and 12.5 µg/mL (≈ 25 µM).
As to `N#CC1=C(N)N(c2ccc(S(N)(=O)=O)cc2)C2=C(C(=O)CCC2)C1c1ccc(Cl)cc1Cl` (stereo not given), the Activity in experiment [1] was found to be 95%; in experiment [2], 65%; in experiment [3], 50%; in experiment [4], 40%. Besides, the half-maximal inhibitory concentration (IC50) in experiment [5] came out at 25 µg/mL (≈ 51.1 µM).
In the same order, the values of `COc1cc(OC)c(C2C(C#N)=C(N)N(c3ccc(S(N)(=O)=O)cc3)C3=C2C(=O)CCC3)cc1OC` (stereo not given) are 100%, 100%, 72%, 40% and 12 µg/mL (≈ 23.5 µM).
As for `Cc1ccc(C2C(C#N)=C(N)N(c3ccc(S(N)(=O)=O)cc3)C3=C2C(=O)CCC3)o1` (stereo not given), the Activity is listed as 45% in experiment [1], 40% in experiment [2], 10% in experiment [3] and 2% in experiment [4]. For the same molecule, the half-inhibitory concentration (IC50) in experiment [5] was more than 100 µg/mL.
In the same order, the values of `Cc1ccc(C2C(C#N)=C(N)N(c3ccc(S(N)(=O)=O)cc3)C3=C2C(=O)CCC3)cc1` (stereo not given) are 100%, 50%, 30%, 30% and 50 µg/mL (≈ 115 µM).
On the same counts, the results for `COc1ccccc1C1C(C#N)=C(N)N(c2ccc(S(N)(=O)=O)cc2)C2=C1C(=O)CCC2` (stereo not given) are 0%, 0%, 0%, 0% and more than 100 µg/mL.
On the same counts, the results for `CCOc1cc(C2C(C#N)=C(N)N(c3ccc(S(N)(=O)=O)cc3)C3=C2C(=O)CCC3)ccc1OC` (stereo not given) are 100%, 70%, 60%, 50% and 10 µg/mL (≈ 20.2 µM).
As to `N#CC1=C(N)N(c2ccc(S(N)(=O)=O)cc2)C2=C(C(=O)CCC2)C1c1c(O)ccc2ccccc12` (stereo not given), the Activity in experiment [1] was found to be 15%; in experiment [2], 5%; in experiment [3], 0%; in experiment [4], 0%. The IC50 in experiment [5] was more than 100 µg/mL.
In the case of `COc1ccc(C2C(C#N)=C(N)N(c3ccc(S(N)(=O)=O)cc3)C3=C2C(=O)CCC3)cc1` (stereo not given), the Activity turned out to be 100% in experiment [1], 90% in experiment [2], 50% in experiment [3] and 30% in experiment [4]. In experiment [5], the IC50 was determined as 25 µg/mL (≈ 55.5 µM).
On the same counts, the results for `N#CC1=C(N)N(c2ccc(S(N)(=O)=O)cc2)C2=C(C(=O)CCC2)C1c1cccs1` (stereo not given) are 100%, 88%, 80%, 70% and 5 µg/mL (≈ 11.7 µM).
In the same order, the values of `COc1ccc(C2C(C#N)=C(N)N(c3ccc(S(N)(=O)=O)cc3)C3=C2C(=O)CCC3)c2ccccc12` (stereo not given) are 90%, 30%, 10%, 10% and 70 µg/mL (≈ 140 µM).
